From PubChem
PKA-R1A activ: activates the PKA-R1A holoenzyme complex; P00514+P68181; PKA-R1A dissociation, Cy5-IP20 fluorescence polarization; scaled: DMSO 0%, 113 µM cGMP 100%; activation, % at 11.4 µM; 340,000 compounds, 0.083% hits;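 active means percent activation above the mean of all tested compounds plus 3 SD, cut at about 19% in these data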;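 further: higher means more PKAc released from R1A so a rise in polarization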
Vif imaging: HIV Vif inhibition; 340,000 compounds, 0.35% hits; inhibition, % at 7.49 µM; HEK293T cells, Vif self-association by quenched fluorescence, imaging, 24 h; in the data active means inhibition above about 50%, passing the limit was not always enough
SR-BI HDL uptake: blocks mouse SR-BI lipid uptake from DiI-HDL. Q61009. inhibition, % at 12.5 µM. 320,000 compounds, 0.96% hits. ldlA[mSR-BI] CHO cells, DiI-HDL uptake fluorescence, 3 h;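 active means mean replicate inhibition of at least 70% and a set share of replicates each scoring 70 or more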
SR-BI DiI-HDL act: activators of SR-BI mediated HDL lipid uptake | activation, % at 12.5 µM | CHO ldlA[mSR-BI] cells, DiI-HDL uptake fluorescence, 3 h; 100 = double the neutral-control signal | AID 504775 | 320,000 compounds, 0.096% hits;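 active means mean replicate activation of at least 60% and every replicate at or above 60%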
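Material: SR-BI-overexpressing, LDLR-lacking CHO cells | Dosing: Single compound concentration, delivered by pin transfer | Probe or stimulus: Labelled HDL, 10 µg/mL | Signal: Bottom-read cell fluorescence after medium removal, ex 550/em 595 nm | Schedule: 3 h, 37 °C | Evaluation: HDL uptake via cellular fluorescence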
PKA-R2B act: activates the human PKA-R2B holoenzyme complex. 340,000 compounds, 0.079% hits. PKA-R2B holoenzyme dissociation, Cy5-IP20 fluorescence polarization; R2B truncated from residue 108, S112A mutant; 0% DMSO only, 100% 113 µM cGMP. activation, % at 11.4 µM. P22694+P31323;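 active means activation above a cutoff set at the mean over all compounds plus 3 SD, cut at about 18% in these data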;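 further: higher means more holoenzyme dissociation and a rise in polarization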
Target sequence (P31323 whole entry, looked up, other chains not shown, the tested form may be a part): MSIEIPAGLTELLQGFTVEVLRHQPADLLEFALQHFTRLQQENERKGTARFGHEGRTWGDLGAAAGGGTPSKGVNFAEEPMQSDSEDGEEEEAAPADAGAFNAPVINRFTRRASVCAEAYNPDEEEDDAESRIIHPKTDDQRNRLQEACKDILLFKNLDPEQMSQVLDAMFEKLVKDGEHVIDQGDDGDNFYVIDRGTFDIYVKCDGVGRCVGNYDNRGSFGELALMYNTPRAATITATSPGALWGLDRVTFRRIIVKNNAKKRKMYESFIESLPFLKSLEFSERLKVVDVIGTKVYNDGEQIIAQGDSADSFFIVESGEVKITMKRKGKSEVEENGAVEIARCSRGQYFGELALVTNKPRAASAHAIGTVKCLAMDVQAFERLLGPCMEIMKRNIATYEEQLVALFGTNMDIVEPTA
R1A FP artifact: counter-screen for PKA-R1A activators: fluorescence polarization artifacts; activation, % at 11.4 µM; shares compounds with PKA-R1A activ; Cy5-IP20 peptide alone, fluorescence polarization artifact counterscreen; 280 compounds, 7% hits;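 active means mean activation over triplicate runs exceeds the adjusted cutoff derived for the parent primary screen, cut at about 19% in these data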;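 further: no PKA protein present so any polarization rise reflects compound interference; higher means stronger polarization artifact and likely false positive in parent screen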
PKA-R1A confirm: PKA-R1A complex activation, confirmation | activation, % at 11.4 µM | Cy5-IP20 fluorescence polarization, PKA-R1A holoenzyme dissociation | shares compounds with PKA-R1A activ | 280 compounds, 9% hits;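 active means mean activation over replicate wells exceeds the adjusted hit threshold taken from the earlier primary screen, cut at about 20% in these data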
Numbers stand for hits. This is a sample that favours compounds with a hit; in the whole collection about 1.4% have one here.

Results for CC#CC(=O)NC1CCCN(C2Cc3ccccc3C2)C1 (centres undefined) ?
PKA-R1A activ: 19; Vif imaging: inactive; SR-BI HDL uptake: inactive; SR-BI DiI-HDL act: inactive; PKA-R2B act: inactive; R1A FP artifact: inactive; PKA-R1A confirm: inactive

What do the screens show for `Cc1cc2c(cc1S(=O)(=O)CCC(=O)NCCc1ccccc1)OCC(=O)N2`?
PKA-R1A activ: inactive; Vif imaging: inactive; SR-BI HDL uptake: inactive; SR-BI DiI-HDL act: inactive; PKA-R2B act: inactive

Results for CC(Oc1ccc(Cl)cc1)C(=O)Nc1ccccc1C(=O)N1CCOCC1 (centres undefined) ?
PKA-R1A activ: inactive; Vif imaging: inactive; SR-BI HDL uptake: inactive; SR-BI DiI-HDL act: inactive; PKA-R2B act: inactive

How did CCC(C)(C)n1nnnc1C(c1cc2cccc(C)c2[nH]c1=O)N1CCN(C(=O)c2ccco2)CC1 (centres undefined) do in these assays?
PKA-R1A activ: 19.3; SR-BI HDL uptake: inactive; SR-BI DiI-HDL act: inactive; PKA-R2B act: inactive; R1A FP artifact: inactive; PKA-R1A confirm: inactive

How did Cc1ccc(C(C(=O)NC2CCCC2)N(C(=O)c2csnn2)c2ccccc2)o1 (centres undefined) do in these assays?
PKA-R1A activ: 19.8; Vif imaging: inactive; SR-BI HDL uptake: inactive; SR-BI DiI-HDL act: inactive; PKA-R2B act: inactive; R1A FP artifact: inactive; PKA-R1A confirm: inactive

What do the screens show for `O=C(O)c1nn(CC(=O)N2CCC(Cc3ccccc3)CC2)c(=O)c2ccccc12`?
PKA-R1A activ: 20.7; Vif imaging: inactive; PKA-R2B act: inactive; R1A FP artifact: inactive; PKA-R1A confirm: inactive

How did CC(C)(C)c1ccc(CC(=O)N2CCC2(C)C(=O)NS(=O)(=O)c2cccc(F)c2)cc1 (centres undefined) do in these assays?
Vif imaging: inactive

How did CCN(CC(=O)Nc1ccc(OC)cc1)C(=O)c1cc(S(=O)(=O)N(C)C)ccc1N1CCCC1 do in these assays?
PKA-R1A activ: inactive; Vif imaging: inactive; SR-BI HDL uptake: inactive; SR-BI DiI-HDL act: inactive; PKA-R2B act: inactive

How did COc1ccc(N2C(=O)CSC2c2ccc([N+](=O)[O-])cc2)cc1 (centres undefined) do in these assays?
PKA-R1A activ: 20.3; Vif imaging: inactive; SR-BI HDL uptake: inactive; SR-BI DiI-HDL act: inactive; PKA-R2B act: inactive; R1A FP artifact: inactive; PKA-R1A confirm: inactive

Results for O=C1/C(=C/c2cccnc2)SC(=S)N1CC1CCCO1 (centres undefined) ?
PKA-R1A activ: 24.8; Vif imaging: inactive; SR-BI HDL uptake: inactive; SR-BI DiI-HDL act: inactive; PKA-R2B act: inactive; R1A FP artifact: inactive; PKA-R1A confirm: inactive

Results for O=C(/C=C/c1ccccc1)Nc1cccc(C(=O)NC2CC2)c1 ?
PKA-R1A activ: 18.6; Vif imaging: inactive; SR-BI HDL uptake: inactive; SR-BI DiI-HDL act: inactive; PKA-R2B act: inactive; R1A FP artifact: inactive; PKA-R1A confirm: inactive

What do the screens show for `COc1ccc(C(=O)C[n+]2cccc3cc(C)ccc32)cc1`?
PKA-R1A activ: 19; Vif imaging: inactive; SR-BI HDL uptake: inactive; SR-BI DiI-HDL act: inactive; PKA-R2B act: inactive; R1A FP artifact: inactive; PKA-R1A confirm: inactive

How did CN1c2cccc3cccc(c23)N(C)C1(C)C do in these assays?
PKA-R1A activ: inactive; Vif imaging: inactive; SR-BI HDL uptake: inactive; SR-BI DiI-HDL act: inactive; PKA-R2B act: inactive

How did CC1CCC2(CC1)NC(=S)N(c1ccccc1)N2 (centres undefined) do in these assays?
PKA-R1A activ: 19.4; Vif imaging: inactive; SR-BI HDL uptake: inactive; SR-BI DiI-HDL act: inactive; PKA-R2B act: inactive; R1A FP artifact: inactive; PKA-R1A confirm: inactive

How did CCCC1=NN(c2ccc([N+](=O)[O-])cc2)C(=O)/C1=C/N(C)C do in these assays?
PKA-R1A activ: 19.1; Vif imaging: inactive; SR-BI HDL uptake: inactive; SR-BI DiI-HDL act: inactive; PKA-R2B act: inactive; R1A FP artifact: inactive; PKA-R1A confirm: inactive
